# Compound activity: PubChem, several laboratories
# The list is not random: actives were taken first. Their share in the collection is about 3%.
# H9c2 protect: cardioprotection against H2O2-induced cell death, primary screen, uHTS, H9c2 cells, ATPLite luminescence. H9c2 cardiomyocytes, H2O2 injury protection, 2 h. protection from H2O2 cell death, % at 20 µM. 0.63% of 360,000 active. AID 588492, 2011;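 active means compounds giving at least 50% protection of heart cells from peroxide-induced death in the single-dose screen, raw or plate-pattern-corrected value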;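 further: 0% = DMSO wells with peroxide and 100% = DMSO wells without peroxide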
# Myeloid diff 2: induction of myeloid progenitor differentiation, primary screen, cell-based, flow cytometry, MLPCN library; ER-HoxA9 myeloid progenitors, lysozyme-GFP differentiation; calls only at 10 µM; 1% of 360,000 active;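 active means normalized GFP-positive differentiation at or above the plate's own cutoff, the solvent-only control mean plus 3 SD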;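 further: cells exposed to compound for four days before flow analysis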
# SENP1 inh: human SENP1 catalytic domain inhibitors, primary screen, biochemical, FRET, uHTS | Sentrin-specific protease 1 (Homo sapiens), Q9P0U3 | recombinant SENP1 catalytic domain, CyPet-SUMO1-YPet FRET cleavage | inhibition, % at 10 µM | 0.21% of 360,000 active | AID 624204, 2012;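 active means inhibition at least 30% at 10 µM, raw YFP signal under a set limit, fluorescence ratio 0.5 to 1.5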;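 further: 0% = enzyme with DMSO and 100% = no enzyme wells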
#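 Controls: no-enzyme wells low, DMSO-plus-enzyme wells high control. Test system: human recombinant His6-tagged SENP1 catalytic domain enzyme. Reagent: SFCypet-SUMO1-SFYpet FRET protein substrate, 25 nM final. Doses: one dose per compound, 10 µM, 0.5% DMSO. Detection: FRET, CFP and YFP emission. Timing: 50 min reaction at room temperature.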
# Granule exo inh: LAMP-1 surface exposure blockers, TALL-104 cells – cell-based, flow cytometry, MLPCN library, primary screen. TALL-104 LAMP-1 surface exposure; cells stimulated with thapsigargin and PMA. inhibition, % at 10 µM. 0.66% of 360,000 active. AID 651702, 2012;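 active means inhibition above about 55%, limit read from the data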
# DSG3 Ab inh: inhibitors of pemphigus antibody binding to DSG3, primary screen, biochemical, bead-based, flow cytometry, scFv-GFP; Desmoglein-3 (Homo sapiens), P32926; binding (percent of control), % at 10 µM; 0.48% of 310,000 active; DSG3-coupled beads, scFv-anti-DSG3-GFP binding; active compounds read low;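 active means binding more than 3 SD below its plate's average and above zero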;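 further: hits lower antibody fragment binding to DSG3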
# HNF4A DNA FP: change in binding of human HNF4A to DNA, primary screen, biochemical, fluorescence polarization, FITC-DNA; Hepatocyte nuclear factor 4-alpha (Homo sapiens), P41235; 1 h; activity change, % at 10 µM; 0.3% of 360,000 active; AID 1224865, 2016; in the data active means activity change above about 30%, passing the limit was not always enough
# Target sequence (P41235 whole entry, looked up): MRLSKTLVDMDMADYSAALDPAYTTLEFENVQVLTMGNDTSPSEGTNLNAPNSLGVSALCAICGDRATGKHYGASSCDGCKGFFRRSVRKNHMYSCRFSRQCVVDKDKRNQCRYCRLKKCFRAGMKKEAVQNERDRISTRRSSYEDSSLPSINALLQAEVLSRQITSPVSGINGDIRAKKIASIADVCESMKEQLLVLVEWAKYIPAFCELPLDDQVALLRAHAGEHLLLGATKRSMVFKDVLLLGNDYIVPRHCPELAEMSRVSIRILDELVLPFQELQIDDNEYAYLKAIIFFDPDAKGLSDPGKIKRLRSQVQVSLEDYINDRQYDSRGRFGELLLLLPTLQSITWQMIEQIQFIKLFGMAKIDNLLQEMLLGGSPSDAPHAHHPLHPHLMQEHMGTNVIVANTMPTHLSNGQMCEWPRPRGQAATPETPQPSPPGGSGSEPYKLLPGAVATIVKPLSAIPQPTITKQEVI
# Myeloid diff: inducers of myeloid progenitor differentiation, confirmation, cell-based, GFP/Mac1 flow cytometry, cherry pick 01. shares compounds with Myeloid diff 2. ER-HoxA9 myeloid progenitors, GFP/Mac1 double-positive flow. calls only. 2% of 2,300 active;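 active means share of green or green-and-red cells above 9 and 9% in run 1 or 4 and 3% in run 2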
# GFP autofluor: compound fluorescence in myeloid differentiation counter-screen; fluorescence response, % (no concentration beside the values); shares compounds with Myeloid diff 2; ER-HoxA9 myeloid progenitors, no estrogen, GFP autofluorescence flow cytometry; vehicle wells 0%, positive control 100%; AID 651707; 7.4% of 2,300 active;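 active means over 5% cells positive for green fluorescent reporter, or over 2% positive for both it and APC stain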;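 further: range taken on the double positive population between DMSO and positive control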
# Active calls of the source: *; i = inactive; · = no result shown; + = active, no number.
SMILES,H9c2 protect,Myeloid diff 2,SENP1 inh,Granule exo inh,DSG3 Ab inh,HNF4A DNA FP,Myeloid diff,GFP autofluor
Cc1cc(OCC[N+]2(C)CCCCC2)nc2ccccc12,0.6,i,0.1,-6.3,100.7,-2.2,i,0.0
c1ccc(-c2cn(-c3ccccc3)c3ncnc(N4CCCCC4)c23)cc1,5.3,i,1.2,1.8,114.2,-1.7,·,·
C[C@H](O)C#Cc1cnc2c(c1)C(=O)N([C@H](C)CO)C[C@@H](C)[C@H](CN(C)C(=O)Nc1ccc(C(F)(F)F)cc1)O2,-8.2,i,-5.9,-2.3,105.2,1.1,i,0.4
Cc1ccc([C@H]2C[C@H](n3cc(C4CC4)nn3)[C@@H](O)CN2Cc2cccs2)cc1,-7.0,i,-3.7,-0.8,·,1.0,i,0.9
COc1cccc(C(=O)C[n+]2cccc3cc(OC)ccc32)c1,0.9,i,-21.7,0.5,105.8,-2.3,·,·
CCN1C(=O)[C@H]2[C@H]3CN=C(SCC4CC4)N3[C@@](Cc3ccccc3)(C(=O)OC)[C@H]2C1=O,14.1,i,3.7,1.7,110.7,0.7,i,0.4
COc1ccc(CCNC(=O)c2ccccc2OCc2c(C)noc2C)cc1,-4.1,i,-1.3,-0.3,99.4,-1.4,·,·
COc1ccc(/C=N/NC(=O)c2ccc(O)cc2O)cc1CSc1ccccn1,6.9,i,3.5,7.5,98.8,-12.4,·,·
COc1ccc(CC(=O)N/N=C(\C)CC(=O)Nc2ccc(N(C)C)cc2)cc1OC,1.0,i,1.2,-5.4,·,-2.0,·,·
COc1ccccc1CCNC(=O)c1ccoc1C,6.1,+,1.5,-4.3,114.1,2.2,i,0.4
CC(CCc1ccco1)NC(=O)Cn1nc(Cc2ccncc2)c2ccccc2c1=O (centres undefined),1.5,i,0.3,0.3,99.8,-3.5,i,0.2
Cc1ccnc(NC(=O)c2cc(-c3ccc(Cl)s3)nc3ccccc23)c1,-8.8,i,-62.2,-7.2,103.4,-0.6,·,·
CCN1CCCC1CNS(=O)(=O)c1ccc(Cl)c(C(F)(F)F)c1 (centres undefined),5.5,i,2.1,-2.1,89.1,2.1,·,·
Cc1cccc(C)c1-n1c(C)nn(-c2ncc(C(F)(F)F)cc2Cl)c1=O,-0.1,i,1.9,-5.9,108.8,2.5,i,0.2
CCCC(=O)Nc1nc2ccc(NC(=O)c3ccc(Br)o3)cc2s1,72.6*,+,0.8,0.4,·,1.6,i,0.0
CCCc1ccc(OCc2ccc(C(=O)NN)o2)c(OC)c1,0.4,+,1.8,-6.4,109.3,5.3,i,0.0
CCOC(=O)C1=C(C)N=c2s/c(=C\c3ccc(C(=O)O)cc3)c(=O)n2C1c1ccc(OC)cc1OC (centres undefined),0.8,i,19.0,-6.0,105.1,1.5,·,·
Cc1cc(=O)c2c([nH]1)c(C)cc1[nH]c(C)c(C)c12,10.8,i,-26.5,-1.7,101.1,-60.2,i,0.0
CN=C(NC)SC1CC(=O)N(c2ccccc2)C1=O (centres undefined),8.9,i,-3.7,0.4,106.4,-0.4,i,0.3
Cc1cc(C(=O)O)c(CCCN)s1,-1.5,i,-0.5,-1.3,93.8,1.7,i,0.3
Cc1cc(C)c(S(=O)(=O)Nc2nnc(C)s2)c(C)c1,-0.5,i,0.6,0.8,·,-1.6,i,0.3
Cc1ccc(-c2cc(-c3ccc(Cl)cc3)c(C#N)c(N)n2)o1,1.4,i,-22.9,45.3,102.9,11.7,·,·
Cc1nnc(SCCn2c(N(C)Cc3ccccc3)nc3c2c(=O)[nH]c(=O)n3C)s1,6.5,+,1.3,-2.7,106.0,1.8,i,0.3
O=C(COC(=O)c1ccc([N+](=O)[O-])o1)NCc1ccc2c(c1)OCO2,36.9,i,2.1,-2.5,·,-5.6,·,·
Cc1c(C(=O)N(C)C2CCCCC2)sc2ncnc(N3CCN(c4ccccc4)CC3)c12,11.4,i,2.4,16.7,103.2,-1.4,·,·
SMILES,H9c2 protect,Myeloid diff 2,SENP1 inh,Granule exo inh,DSG3 Ab inh,HNF4A DNA FP,Myeloid diff,GFP autofluor
CCCN1C(=O)c2cccc3c(N4CCCCC4)ccc(c23)C1=O,-12.0,+,-21.7,-0.5,122.8,8.2,i,0.7
CC(C)C1C(=O)N(Cc2cn(CC3CCCCC3)nn2)CCS(=O)(=O)N1Cc1ccc(-c2ccc(F)cc2)cc1 (centres undefined),-9.3,i,0.6,11.3,101.9,3.5,i,0.4
Cc1ccc(-c2csc(NC(=O)/C=C/c3cccs3)n2)cc1C,-3.6,i,0.8,22.1,84.8,-1.7,i,0.3
CCC(=O)N1CCc2cc(Br)cc(S(=O)(=O)CCC(=O)NCC3CCCO3)c21 (centres undefined),-4.7,+,3.1,3.5,95.0,0.0,i,0.2
Clc1ccc(SCCCCN2CCOCC2)cc1,-6.0,i,0.6,-1.0,106.2,2.5,·,·
Cc1ccc(OCC(=O)N/N=C/C=C/c2ccco2)cc1C,-6.1,i,-1.8,39.1,94.8,2.5,·,·
C=CCn1cnnc1SCC(=O)N(C1CCCCC1)C1CCS(=O)(=O)C1 (centres undefined),6.0,i,2.1,-9.6,98.2,-2.5,i,0.0
CC(C)(C)OC(=O)N1CC2(CCCCC2)CC1Cc1ccc(C(F)(F)F)cc1 (centres undefined),-2.5,i,2.7,-1.3,93.3,-0.4,i,0.3
CCOC(=O)c1c(C)[nH]c(C(=O)COC(=O)c2ccc(F)c(S(=O)(=O)N3CCOCC3)c2)c1C,-6.0,+,0.4,3.9,·,3.7,i,0.6
CCCCCCCCN1C(=O)[C@H](CC(=O)NCc2ccccc2)C[C@@]2(C(=O)OC)CC(C)(C)CC=C12,·,i,3.6,0.0,·,-6.2,·,·
CN(C)C(=O)CCc1ccc2c3c([nH]c2c1)[C@]1(CCc2ccccc2)[C@@H](C(=O)N2CCCCC2)C[C@H](CC(=O)NCCCn2ccnc2)C(=O)N1CC3,13.4,i,1.8,-1.2,95.0,-6.1,·,·
O=C(O)CCNC(=O)/C(=C\C=C\c1ccccc1)NC(=O)c1ccccc1,6.9,i,-11.2,10.2,86.4,-5.4,i,0.9
COc1cccc(C(=O)Nc2ccccc2N2CCCC2)c1,2.2,i,-0.1,5.7,100.0,-4.0,·,·
